Assay outcomes from PubChem BioAssay.
A selection: hits, their analogues and other compounds. The true share with any hit is near 2.6%.
Env fusion inh – blocks HIV Env-driven cell-cell fusion; HeLa-JRFL Env/CEM21 cell fusion, luciferase; inhibition, % at 12.3 µM; 1.1% of 360,000 active; AID 651610;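 active means mean replicate inhibition score of at least 50 and every replicate individually at or above 50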;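 further: 0% = plate neutral controls and 100% = maraviroc near 300 nM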
Vif inh – HIV Vif inhibition; HEK293T cells, Vif self-association by quenched fluorescence, imaging, 24 h; inhibition, % at 7.49 µM; 0.35% of 340,000 active; AID 602346; in the data active means inhibition above about 50%, passing the limit was not always enough
FN deposition inh – fibronectin deposition inhibition | 0.086% of 350,000 active | AH1F fibroblasts, Alexa488-fibronectin deposition fluorescence, overnight | inhibition, % at 12.6 µM;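 active means mean inhibition across replicates of 30% or more, regardless of how many single replicates reach that level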;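 further: positive control wells lacked labelled fibronectin entirely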
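Assay system: AH1F fibroblast monolayer, labelled fibronectin deposition. Amount: 10000 cells per well. Also added: labelled fibronectin 24 nM. Compound: single-point pinned compound. Incubation: cell attachment 1 h, compound and FN exposure overnight. Detection: fluorescence after three HBSS washes, excitation 485 nm, emission 525 nm. Read-out: inhibition of fibronectin deposition signal.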
S100A4 MyoIIA – inhibitors of human S100A4 binding to myosin IIA peptide; inhibition, % at 10.7 µM; S100A4/TAMRA-MyoIIA peptide fluorescence polarization; AID 652163; 0.14% of 360,000 active;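 active means mean inhibition of at least 70% across replicates, with every replicate also reaching that level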
Target sequence (P26447 whole entry, looked up): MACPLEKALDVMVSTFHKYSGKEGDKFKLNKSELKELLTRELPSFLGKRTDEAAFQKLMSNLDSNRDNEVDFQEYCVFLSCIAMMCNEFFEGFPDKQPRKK
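Compound dosing: one dose per compound; test system: human S100A4 monomer with TAMRA-labelled myosin IIA peptide; probe or stimulus: TAMRA-labelled myosin IIA heavy-chain peptide probe, 5 nM; medium: HEPES buffer with Ca2+, pH 7.2; schedule: 5 min incubation before reading; benchmarks: neutral control DMSO, positive control TFP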
Ecoli rRNA inh – inhibitors of bacterial rRNA selective over humanized ribosomes | GFP signal change (wild-type ribosome), % (concentration not given with the values) | E. coli WT GFP vs humanized-ribosome RFP mutants, fluorescence, 24 h; active compounds read low; DMSO median 0, no signal -100 | 1.6% of 350,000 active;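 active means significant combined selectivity score with lowered wild-type GFP, culture density cut under 30%, mutant RFP and density less affected; inactive means any of these conditions unmet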
miR122 inh – miR-122 inhibition in Huh7 cells; Huh7 miR-122 Renilla luciferase sensor, 48 h; neutral wells = 0, positive control = 100; activation (reporter increase), % at 12.5 µM; 0.3% of 340,000 active; AID 602342;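 active means mean replicate activation score at least 90 and every replicate individually at or above 90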;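 further: higher luciferase means less miR-122 activity so hits act as miR-122 inhibitors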
Numbers without * were called inactive; ? = inconclusive; . = no result given; + = active, no number; [ ] = remark or other dose.

SMILES	Env fusion inh	Vif inh	FN deposition inh	S100A4 MyoIIA	Ecoli rRNA inh	miR122 inh
Cc1ccc(S(=O)(=O)N[C@H]2C=C[C@@H](CC(=O)N3CCC(Cc4ccccc4)CC3)O[C@H]2CO)cc1	56*[16.7 µM]	.	.	4	-1	-2[16.7 µM]
Cc1cccc(C)c1NC(=O)C1C(c2ccccc2)=Nc2ccccc2N1C(=O)c1cnccn1 (stereo not given)	64*	.	-1	-2	-38	.
COC(=O)c1cccc(NC(=O)CSc2nnc(-c3ccco3)o2)c1	-8	58*	-15	-10	-5	-4
COC(=O)COc1ccc(S(=O)(=O)NCCC2=CCCCC2)cc1C	.	.	.	4	-21*	6
S=C1NCN(Cc2cccnc2)CN1Cc1ccccc1	-11	-1	-13	15	-5	.
Cc1ccc(CSCC(=O)NCc2ccc3c(c2)OCO3)cc1	5	-3	7	-1	-23*	.
C[C@H]1CN([C@@H](C)CO)C(=O)c2cccc(NC(=O)C3CC3)c2O[C@H]1CN(C)S(C)(=O)=O	-1[16.7 µM]	.	.	-7	2	-5[16.7 µM]
C/C=C/c1ccc([C@@H]2[C@H](CO)N(C(C)=O)[C@H]2CNC(=O)c2ccncc2)cc1	.	.	-12	-3	-1	-12[16.7 µM]
O=C(Nc1ccc2ncccc2c1)c1ccccc1	-5	-3	-1	3	15	-4
C[C@H]1CN([C@@H](C)CO)C(=O)c2cc(NS(=O)(=O)c3ccc(F)cc3)ccc2O[C@@H]1CN(C)Cc1ccc(C(=O)O)cc1	?	.	-2	1	6	0[16.7 µM]
CC=Cc1ccc2n(c1=O)C[C@H]1[C@H](CO)[C@@H](C(=O)NCC3CC3)[C@@H]2N1CCC (mixture of isomers)	.	.	.	-1	0	-10[16.7 µM]
O=C(C1CCCC1)N1C[C@@H]2[C@H](c3ccccc31)[C@@H](CO)N2C(=O)c1ccccc1F	.	.	2	115*	-2	20[16.7 µM]
CC(C)(C)c1ccc(C2CC2C(=O)N/N=C\c2ccc[nH]2)cc1 (stereo not given)	98*	-19	-2	4	-12	-21
CN(C)C(=O)C[C@H]1CC[C@@H](NC(=O)NC2CCCCC2)[C@H](CO)O1	0[16.7 µM]	.	9	24	1	22[16.7 µM]
COc1ccc(/C=C/C(=O)O)cc1S(=O)(=O)NCC1CCCO1 (stereo not given)	5	-3	-10	4	13	7
N#C[C@H]1[C@H](c2ccc(C#Cc3cccnc3)cc2)[C@@H](CO)N1C(=O)NC1CCCC1	.	.	-4	.	-5	.
c1cc(-c2nnc3sc(C4CCCCC4)nn23)ccn1	63*	-12	0	.	.	-18
COc1cc(/C=C2\SC(=S)N(CC(=O)O)C2=O)ccc1OS(=O)(=O)c1ccc(C)cc1	-6	8	0	-4	-18*	2
Cc1ccc2c(c1)[C@H]1[C@H](CO2)[C@H](c2ccccc2)[C@]2(C)C(=O)N(Cc3ccc(Cl)cc3)CC(=O)N12	65*	-4	-16	-3	4	-2
CCc1cc2c3c([nH]c2cc1S(=O)(=O)N1CCC2(CC1)OCCO2)CCCC3=O	2	20	-13	-6	-26*	0
Cc1ccc2c(c1)-c1c(ssc1=S)C(C)(C)N2C(=O)c1ccco1	57*	-4	0	.	.	1
COc1ccc(C(=O)Nc2ccc(-c3ccc(C)o3)cc2)cc1S(=O)(=O)N1CCOCC1	63*	.	-9	.	.	-15
CCC(=O)NCCn1c(C)cc2ccccc21	.	.	.	.	.	0
CCOc1cc(C)c(Cl)cc1S(=O)(=O)NC1CC(C)(C)NC(C)(C)C1	-36	32	1	.	.	181*
Cc1ccc(-c2nc3c(Cl)cc(C(F)(F)F)cn3c2Cc2ccsc2)cc1	-19	.	-4	-4	-7	.
SMILES	Env fusion inh	Vif inh	FN deposition inh	S100A4 MyoIIA	Ecoli rRNA inh	miR122 inh
O=C(Nc1ccccc1F)N1C[C@H]2[C@@H](c3ccccc31)[C@H](CO)N2C(=O)C1CCCCC1	.	.	.	1	-3	11[16.7 µM]
Cc1ccc(-c2ccc([C@H]3[C@@H](CO)N4C(=O)CN(C(=O)c5ccc(F)cc5)C[C@H]34)cc2)cc1	.	.	.	.	-56	.
COc1ccc(-c2cnc3c(NC(C)=O)cc(-c4cc(F)ccc4OC)cn23)cc1OC	6	.	-2	4	1	6
O=[N+]([O-])c1ccc(Cl)cc1N1CCCCC1	19	3	-1	-4	21	.
COc1cccc(NC(=O)N[C@@H]2C=C[C@@H](CC(=O)N3CCCCC3)O[C@H]2CO)c1	6[16.7 µM]	.	.	1	3	.
COc1ccc2c3c(n(C)c2c1)[C@@H](CO)N(C(=O)c1ccccc1)CC31CN(C(=O)c2ccccc2)C1	49[16.7 µM]	.	.	10	-4	.
CCOC(=O)c1ccoc1CSCC(=O)N1CCN(S(=O)(=O)c2ccc(C)cc2)CC1	56*	2	9	.	.	-2
C#CCN1C(=O)C(O)(c2c(C)[nH]c3ccccc23)c2ccccc21 (stereo not given)	-5	-5	-2	0	0	-8
O=C(C1CCCC1)N1CC2(C1)[C@@H](c1ccccc1)[C@@H](CO)N2C(=O)CC1CC1	.	.	-5	-3	1	.
C[C@H](CO)N1C[C@H](C)[C@H](CN(C)Cc2ccncc2)Oc2c(NS(=O)(=O)c3ccc(Cl)cc3)cccc2C1=O	.	.	.	-12	0	18[16.7 µM]
C[C@H](CO)N1C[C@H](C)[C@H](CN(C)C)Oc2ccc(NC(=O)CCCCCC(=O)Nc3ccccc3N)cc2CC1=O	.	.	.	1	4	-2[16.7 µM]
CN1C[C@H]2[C@@H](c3ccccc31)[C@H](CO)N2C(=O)CN1CCOCC1	.	.	.	4	1	9[16.7 µM]
COc1ccc(OC)c(C2C3CN(C(C)C)CC=C3C(C#N)=C(N)C2(C#N)C#N)c1 (stereo not given)	-13	95*	-8	.	.	2
Cc1oc(-c2ccccc2F)nc1CN1CCC(C(=O)NCCC2=CCCCC2)CC1	90*	-8	3	.	.	-6
